According to publication PMC11387586 (Pharmacology Research & Perspectives, 2024):
Values joined by “and” are separate entries in the source; they are usually repeats but may differ in a detail not shown here. Equal values may be shown once.

Tests used:
[1] = Total radioactivity in plasma and whole blood; assay type: in vivo, human; conditions: for Total radioactivity t1/2 / Total radioactivity tmax: median (range)
Outline: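 About 4 mL K2EDTA blood was drawn at the PK time points. […] Counting ran at least 5 min with quench correction, in duplicate where possible. LLOQ was 9.57 ng equivalents/g for blood and 6.86 for plasma. Non-compartmental analysis; tmax and t1/2 given as median (range), others as geometric mean.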

[2] = cited from earlier work
[3] = oral dose, cited from earlier work
[4] = Urinary excretion of aficamten, M1a and M1b; assay type: in vivo; conditions: human, urine, oral, 20 mg, renal clearance (CLR), geometric mean
Outline: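 Urine was collected predose, at 0–4, 4–8, 8–12 and 12–24 h, then every 24 h until discharge. Isopropyl alcohol equal to 20% of void mass was added, pools were kept at 4°C, and aliquots were frozen at −20°C. Urinary excretion of parent and M1a/M1b (fe0-tlast) and renal clearance came from non-compartmental analysis, given as geometric means.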

[5] = Metabolite profiling of feces; assay type: in vivo, human; conditions: pooled feces
Outline: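 Feces from single oral 20 mg (about 100 μCi) [14C] dosing was homogenised in about 20:80 acetonitrile:water. Metabolites were profiled by LC-HRMS with radioactivity counted in collected fractions. Identification cut-off was 1% of dose; quantitation limit was 1% of run and 10 cpm peak height. % of dose = (% radioactivity in peak/100) × % of dose in sample.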

[6] = tested on: naive rat intestinal contents; conditions: anaerobic conditions; cited from earlier work
[7] = Safety assessments; assay type: in vivo, human; conditions: single oral 20 mg
Outline: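 After one [14C] 20 mg oral dose, eight healthy men were monitored for vital signs, 12-lead ECG, clinical chemistry, haematology, urinalysis and adverse events at several time points. They stayed confined until at least Day 19 or until discharge criteria were met. A follow-up phone call came 7–9 days after discharge.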

[8] = Metabolite profiling of plasma; assay type: in vivo, human; conditions: pooled samples 2 to 264 h
Outline: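 Plasma taken at 2, 4, 12, 24, 72, 120, 168 and 264 h was pooled across participants by time point, in proportion to weight (1.2–2.5 g each), then counted by LSC. LC-HRMS profiling used fraction radioactivity counts. For chiral M1a/M1b separation, a 2–264 h pool ran on a cellulose column with reverse-phase gradient, 0.6 mL/min, over 15 min. Exposure = component AUC0-t / total radioactivity AUC0-t × 100.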

[9] = Plasma pharmacokinetics of aficamten, M1a and M1b; assay type: in vivo, human
Outline: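 About 3 mL K2EDTA blood was drawn predose and at 0.25–48 h, then every 24 h. Plasma was spun at about 2000G for 10 min at 4°C and stored at −20°C. Validated LC-MS/MS: parent on C18 with 10 mM ammonium acetate/acetonitrile gradient; M1a/M1b on a chiral column with 30:70 acetonitrile:10 mM ammonium acetate. Non-compartmental analysis gave Cmax, tmax, t1/2, AUCs, CL/F and Vz/F.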

[10] = cited from earlier work; remark: listed apart in the source
[11] = Metabolite profiling of urine; assay type: in vivo, human; conditions: pooled urine
Outline: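 Urine was pooled per participant into 0–336, 0–384 and 0–432 h pools (0.03–0.08% of each sample weight) and counted by LSC. Radiochromatograms came from LC-HRMS fractions. Chiral separation of M1a and M1b used a […] pool. Identification cut-off was 1% of dose; quantitation limit was 1% of run and 10 cpm peak height. % of dose = (% radioactivity in peak/100) × % of dose in sample.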

[12] = Mass balance: radioactive dose recovered in urine and feces; assay type: in vivo, human; conditions: for Cumulative percent of radioactive dose recovered: urine
Outline: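 8 healthy men each got one [14C]-labelled 20 mg oral capsule (about 100 μCi) with 240 mL water after a fast of at least 10 h. Urine was collected at 0–4, 4–8, 8–12 and 12–24 h, then every 24 h; feces every 24 h, homogenised in about 20:80 acetonitrile:water. Urine was counted directly by LSC; fecal homogenate was combusted first. Samples ran in duplicate. Collection continued until discharge criteria were met.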

[13] = whole blood, geometric mean (CV%)

## CCc1nc(-c2ccc3c(c2)CC[C@H]3NC(=O)c2cnn(C)c2)no1 [Aficamten]
[1]; geometric mean
  ratio of plasma analyte to plasma total radioactivity, AUC0‐inf: 0.290
  ratio of total radioactivity in whole blood: plasma based on AUC0‐inf: 0.566
[1]; plasma, geometric mean (CV%)
  Total radioactivity Cmax: 111 (43.2) ng/mL
[1]; plasma
  Total radioactivity t1/2: 98.2 (80.1–230) h
  Total radioactivity tmax: 3.50 (1.00–6.00) h
[1]; [13]
  Total radioactivity AUC0‐inf: 8660 (23.7) h.ng/mL
  Total radioactivity AUC0‐tlast: 5710 (38.5) h.ng/mL
  Total radioactivity Cmax: 66.7 (44.9) ng/mL
[1]; whole blood
  Total radioactivity t1/2: 100 (86.2–171) h
  Total radioactivity tmax: 4.50 (1.00–16.0) h
[2]
  effect of food on absorption: did not affect the extent of aficamten absorption
[2]; multiple doses
  time to steady state concentrations: ≤ 2 weeks
[3]; bile duct cannulated rats
  percent of the [^14C]aficamten radioactive dose in bile: trace level
[3]; intact rats
  percent of the [^14C]aficamten radioactive dose in feces: lack of detection
[3]; rat
  radioactive dose excreted by the hepatobiliary route: approximately 90%
  radioactive dose excreted in urine: approximately 8%
[4]
  CL renal: 0.0438 mL/min
[5]
  Percent of radioactive dose in feces: 5.07%
[5]; listed as aficamten
  Percent of radioactive dose in feces: approximately 5.07%
[6]
  fate on incubation with rat intestinal contents: completely cleared
[7]; 8 healthy male participants
  tolerability: well tolerated
[7]; 8 participants
  changes in vital signs, ECG measurements, laboratory values: no clinically significant changes in vital signs, ECG measurements, or laboratory values
  deaths, serious AEs, AEs leading to discontinuation: no deaths, and serious AEs or any AEs leading to discontinuation
  participants with an AE (diarrhea, mild, not considered related to treatment): 12.5%
[8]
  AUC0‐t % of total radioactivity AUC0‐t: 19.8%
[8]; listed as aficamten
  AUC0‐t % of total radioactivity AUC0‐t: approximately 19.8%
[9]; human, po, 20 mg
  Tmax: 2 h
  Vd/F: 690 L
[9]; human, po, 20 mg, AUC0‐inf, single oral 20 mg, geometric mean (CV%)
  AUC: 4440 ng·h/mL
[9]; human, po, 20 mg, AUC0‐tlast, single oral 20 mg, geometric mean (CV%)
  AUC: 4120 ng·h/mL
[9]; human, po, 20 mg, Cmax, single oral 20 mg, geometric mean (CV%)
  Cmax: 61.8 ng/mL
[9]; human, po, 20 mg, t1/2, plasma, single oral 20 mg, median (range)
  half-life: 99.6 h
[9]; single oral 20 mg, geometric mean (CV%)
  CL/F: 4.50 (32.1) L/h
[9]; single oral 20 mg, geometric mean (CV%), listed as aficamten
  CL/F: 4.50 L/h
[10]
  PK parameters in moderate hepatic impairment versus normal hepatic function: generally comparable
[11]
  Percent of radioactive dose in urine: No unchanged aficamten was recovered
[12]; based on recovery data
  fraction of dose absorbed: at least 0.95
[12]; urine and feces combined, by 336 h postdose
  mean recovery of radiolabeled material: 85.0%
[12]; urine and feces combined, end of sampling period (600 h)
  overall mean recovery of radioactivity in urine and feces: 89.7%
[12]; 0–96 h, individual subject
  Cumulative percent of radioactive dose recovered: 24.1% and 8.99% and 16.2% and 13.5% and 11.2% and 17.7% and 18.3% and 14.0%
[12]; 0–96 h, mean
  Cumulative percent of radioactive dose recovered: 15.5%
[12]; 0–120 h, individual subject
  Cumulative percent of radioactive dose recovered: 27.4% and 11.2% and 18.0% and 15.7% and 13.7% and 20.5% and 21.1% and 16.4%
[12]; 0–120 h, mean
  Cumulative percent of radioactive dose recovered: 18.0%
[12]; 0–144 h, individual subject
  Cumulative percent of radioactive dose recovered: 31.3% and 13.3% and 20.8% and 17.1% and 15.7% and 22.2% and 23.6% and 18.7%
[12]; 0–144 h, mean
  Cumulative percent of radioactive dose recovered: 20.3%
[12]; 0–168 h, individual subject
  Cumulative percent of radioactive dose recovered: 34.3% and 14.7% and 22.3% and 18.2% and 17.5% and 24.1% and 25.7% and 20.7%
[12]; 0–168 h, mean
  Cumulative percent of radioactive dose recovered: 22.2%
[12]; 0–192 h, individual subject
  Cumulative percent of radioactive dose recovered: 36.9% and 16.1% and 23.8% and 19.2% and 18.6% and 25.5% and 27.2% and 22.3%
[12]; 0–192 h, mean
  Cumulative percent of radioactive dose recovered: 23.7%
[12]; 0–216 h, individual subject
  Cumulative percent of radioactive dose recovered: 38.9% and 17.6% and 25.3% and 20.3% and 19.9% and 26.6% and 28.6% and 23.8%
[12]; 0–216 h, mean
  Cumulative percent of radioactive dose recovered: 25.1%
[12]; 0–240 h, individual subject
  Cumulative percent of radioactive dose recovered: 40.8% and 18.6% and 27.2% and 21.3% and 20.8% and 27.7% and 29.6% and 25.2%
[12]; 0–240 h, mean
  Cumulative percent of radioactive dose recovered: 26.4%
[12]; 0–264 h, individual subject
  Cumulative percent of radioactive dose recovered: 42.5% and 19.7% and 28.6% and 21.9% and 21.6% and 28.5% and 30.6% and 26.2%
[12]; 0–264 h, mean
  Cumulative percent of radioactive dose recovered: 27.5%
[12]; 0–288 h, individual subject
  Cumulative percent of radioactive dose recovered: 43.8% and 20.5% and 29.9% and 22.5% and 22.0% and 29.3% and 31.2% and 27.1%
[12]; 0–288 h, mean
  Cumulative percent of radioactive dose recovered: 28.3%
[12]; 0–312 h, individual subject
  Cumulative percent of radioactive dose recovered: 44.8% and 20.9% and 30.6% and 22.9% and 22.4% and 30.0% and 31.8% and 27.8%
[12]; 0–312 h, mean
  Cumulative percent of radioactive dose recovered: 28.9%
[12]; 0–336 h, individual subject
  Cumulative percent of radioactive dose recovered: 45.7% and 21.8% and 31.4% and 23.2% and 22.7%
[12]; 0–336 h, mean
  Cumulative percent of radioactive dose recovered: 29.5%
